# Compound activity: PubChem BioAssay, several laboratories
# IDE cell activ: human IDE activators in live cells, primary screen, fluorescence polarization, HEK cells, FAbeta-B substrate | Insulin-degrading enzyme (Homo sapiens), P14735 | AID 493087, 2011 | hit rate 0.073% among 340,000 | FAbeta-B cleavage; 0% vehicle, 100% cell-free pure enzyme wells | activation, % at 5.96 µM;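 active = activation above the mean of all tested compounds plus 3 SD, set per screening campaign, cut at about 17% in these data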
# Efflux pump inh: inhibitors of Candida efflux pumps in yeast, primary screen, S. cerevisiae, Nile Red, multiplex | S. cerevisiae Candida pump triplex | hit rate 0.44% among 330,000 | inhibition, % at 10 µM | AID 485275, 2010;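 active = plate passing quality check with inhibition over a set limit, or well fluorescence over plate mean plus 4 SD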;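 also: Nile Red retained in pooled yeast measured as flow cytometry median fluorescence; 0% = buffer negative control and 100% = Enniatin B positive control; higher means more Nile Red kept so more efflux inhibition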
# Tb MetRS inh: T. brucei MetRS inhibitors, primary screen, biochemical, luminescence. AID 624268, 2012. purified T. brucei MetRS, ATP depletion, Kinase-Glo luminescence. methionyl-tRNA synthetase (Trypanosoma brucei brucei). inhibition, % at 11.9 µM. hit rate 0.4% among 360,000;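 active = inhibition above a per-plate cutoff of the control wells' mean inhibition plus 3 SD, cut at about 5.5% in these data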;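 also: 0% = DMSO wells median and 100% = median of wells with control inhibitor compound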
#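 Test system: purified T. brucei MetRS enzyme. Also added: ATP, methionine and E. coli bulk tRNA substrates. Compound: 11.9 µM single point. Schedule: 15 min enzyme-compound preincubation, 2 h reaction, 10 min detection, 25 °C. Signal: luciferase luminescence of residual ATP, Kinase-Glo. Evaluation: percent inhibition versus plate control medians. Controls: DMSO wells, low control.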
# HDAC3 inh: HDAC3 deacetylase inhibitors, primary screen, biochemical, fluorescence, cell-free homogeneous; Histone deacetylase 3 (Homo sapiens), O15379; hit rate 0.15% among 320,000; recombinant HDAC3, fluorogenic peptide/trypsin coupled; inhibition, % at 8.3 µM; in the data active = inhibition above about 26%, passing the limit was not always enough
# Target sequence (O15379 whole entry, looked up): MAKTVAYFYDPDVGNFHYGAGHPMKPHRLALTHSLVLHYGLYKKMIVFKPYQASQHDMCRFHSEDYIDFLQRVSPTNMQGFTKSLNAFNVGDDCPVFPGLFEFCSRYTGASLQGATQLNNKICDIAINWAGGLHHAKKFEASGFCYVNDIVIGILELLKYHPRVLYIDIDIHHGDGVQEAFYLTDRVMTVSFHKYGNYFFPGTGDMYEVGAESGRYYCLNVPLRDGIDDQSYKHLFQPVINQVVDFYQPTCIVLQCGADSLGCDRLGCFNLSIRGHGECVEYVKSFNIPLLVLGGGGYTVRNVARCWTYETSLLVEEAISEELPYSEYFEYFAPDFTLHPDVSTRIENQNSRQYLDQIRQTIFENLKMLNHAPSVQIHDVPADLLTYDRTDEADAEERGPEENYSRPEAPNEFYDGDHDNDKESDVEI
# IDE inh: human IDE inhibitors in live cells, primary screen, fluorescence polarization, HEK cells, FAbetaB substrate. Insulin-degrading enzyme (Homo sapiens), P14735. FAbetaB cleavage. inhibition, % at 5.59 µM. hit rate 0.41% among 320,000;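 active = percent inhibition above the average of all tested compounds plus 3 SD, set per screening campaign, cut at about 16% in these data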;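 also: IDE supplied by intact live HEK cells; FP after avidin binding of uncleaved biotin substrate so inhibition keeps polarization high; 0% = DMSO wells and 100% = 60 µM reference IDE inhibitor Ii1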
# CR mimetic SO: reduction of superoxide in aged yeast, primary screen, HTS; hit rate 0.18% among 330,000; S. cerevisiae aged cells, superoxide DHE fluorescence; stronger effect = lower value; superoxide response (% of plate mean), % at 10 µM;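 active = superoxide response under a set limit, about three screen SD below normal, cut at about 65% in these data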;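 also: yeast aged for seven days with compound at 30 °C before DHE staining; 100% = average MFI of all compound-treated wells on the plate with controls excluded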
# Superoxide pick: superoxide lowering in aged yeast cells, confirmation, cherry picked compounds; hit rate 1% among 850; S. cerevisiae aging, superoxide DHE fluorescence; stronger effect = lower value; superoxide response (% of plate), % at 10 µM; shares compounds with CR mimetic SO;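 active = superoxide signal below 65% of the plate average of sample wells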;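 also: cells aged with compound for 7 days at 30 degrees C before staining; 100% equals mean DHE fluorescence of all compound wells on the plate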
# DHE counter: DHE quenching or ROS scavenging interference in aged yeast, artefact control for yeast caloric restriction mimetic project, S. cerevisiae BY4741, flow cytometry; shares compounds with CR mimetic SO; DHE fluorescence; stronger effect = lower value; fluorescence response, % at 10 µM; 850 tested, under 10 active;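 active = fluorescence response below 15%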;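 also: percent of the mean fluorescence averaged over all compound wells on the plate; lower means stronger quenching of DHE signal or ROS scavenging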
# An asterisk follows results filed as active; / = not tested or not shown. Rows were chosen to be rich in hits. Some 1.4% of all compounds tested hit in one or more screens of this group.
SMILES,IDE cell activ,Efflux pump inh,Tb MetRS inh,HDAC3 inh,IDE inh,CR mimetic SO,Superoxide pick,DHE counter
O=C(COC(=O)c1ccc2ncsc2c1)Nc1ccccc1Cl,0,0,0,3,-1,40*,/,/
COc1ccc2nc(C)cc(SCC(=O)NNC(=O)COc3ccccc3)c2c1,-3,0,0,4,-2,100,/,/
Brc1ccc(-c2nnc3sc(CNC4CCCC4)cn23)cc1,5,0,0,1,0,102,/,/
Nc1nc(SCC(=O)Nc2ccccc2C(F)(F)F)[nH]c(=O)c1-c1ccccc1,6,0,1,7,-4,93,/,/
COc1ccc(Cl)cc1NC(=O)C(C)N1CCN(c2ccccn2)CC1 (stereo unspecified),0,0,-1,-1,1,104,97,96
COc1cc(SC)ccc1C(=O)N1CCN(c2ccc(O)cc2)CC1,2,0,0,7,2,86,100,94
COc1cccc(NC(C(=O)Nc2cccc(C(C)=O)c2)c2ccccc2)c1 (stereo unspecified),6,-1,-2,-3,5,60*,94,106
CSc1cccc(NS(=O)(=O)c2ccccc2)c1,3,0,1,1,3,104,100,102
COc1ccc(CC(=O)NNC(=O)COc2ccc(C)cc2)cc1S(=O)(=O)N1CCOCC1,-1,0,0,-7,2,98,/,/
COCc1nnc(NC(=O)c2ccc(S(=O)(=O)N3CCCC3)cc2)o1,-3,0,0,2,0,82,116,125
Fc1ccccc1COc1ccc(C(=S)N2CCCC2)cc1,2,0,0,-2,7,65*,107,93
O=C1CCCN1S(=O)(=O)c1ccccc1,5,0,0,9,1,91,115,108
Cc1cc(O)c(C(C)C)cc1NC(=O)c1cccc(Cl)c1,3,0,0,10,-1,82,/,/
COc1ccc(NC2=Nc3ccccc3N3C2=Nc2c(c(C)nn2-c2ccc(C)cc2)C3c2cccnc2)cc1 (stereo unspecified),1,0,0,-2,1,107,/,/
CCN(C(=O)COC(=O)c1ccc(C=O)cc1)c1c(N)n(Cc2ccccc2)c(=O)[nH]c1=O,2,0,0,2,-3,75,/,/
CSc1nc2cc(Oc3cccc(Cl)c3Cl)c(Cl)cc2[nH]1,5,0,-1,29*,-4,121,/,/
CSc1cccc(NS(=O)(=O)c2ccc(F)cc2)c1,2,0,0,5,7,87,/,/
FC(F)(F)c1cccc(NC(=S)NCc2ccccc2)c1,4,0,3,6,2,110,/,/
O=C(c1cccc(F)c1)N1CCCN(C(=O)c2cccc(F)c2)CC1,1,0,-1,0,-8,103,/,/
O=C(/C=C/c1cccnc1)c1ccc(NC(=O)c2cccc(Br)c2)cc1,-17,0,0,-1,8,100,/,/
COc1ccc(NCC(O)COc2ccc(C(C)(C)C)cc2)cc1 (stereo unspecified),22*,0,0,18,-2,86,/,/
C#CCSc1nnc(-c2ccc([N+](=O)[O-])cc2)o1,6,0,0,0,0,54*,73,93
Cc1ccc(-c2nnc(Nc3ccc4c(c3)OCO4)c3ccccc23)cc1S(=O)(=O)NC(C)C,-1,0,-1,11,2,103,100,92
O=C(O)c1cc(=O)[nH]c2ccc(S(=O)(=O)Nc3ccc(F)cc3)cc12,0,0,-2,0,1,57*,104,116
Cc1c(NS(=O)(=O)c2ccccc2)cc(Cl)c(O)c1C,3,0,-1,0,-3,142,89,100
